Holding throughout (assay type): functional
For experiment [1], the system named is Rattus norvegicus. In words: Analgesic activity for inflamed rat-paw reversal of abnormal (three legged) gait expressed as ED50 (po). The essentials:
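Rats given brewers' yeast in plantar surface of left hind paw; 3 h later gait scored 0 (normal) to 2 (maximal abnormal). Rats scoring 2 dosed orally in 2% starch suspension with 5% PEG 400 and Tween 80; gait rescored at set intervals. ED50 = dose reducing score from 2 to 1 in 50% of rats.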

Experiment [2] relates to Rattus norvegicus. In words: Analgesic activity was measured using inflamed rat paw pressure threshold method expressed as ED50 (po). The gist of the method: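 Modified Randall–Selitto: left hind paw sensitised with 0.1 mL 20% aqueous brewers' yeast, pressure-pain threshold read 2 h after yeast. Oral dosing in 2% starch/5% PEG 400/Tween 80, timed to peak effect. ≥100% threshold elevation positive; ED50 (dose giving this in 50% of rats) with 95% limits by Finney arc sine method.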

Experiment [3] relates to Mus musculus. In words: Analgesic activity was measured using mouse anti-writhing method expressed as ED50 (po). The gist of the method: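 Mice in pairs; writhing induced by intraperitoneal phenyl-p-quinone 1 mg/kg. Compound given orally in 2% starch suspension with 5% PEG 400 and a drop of Tween 80.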
(In general: Writhing tests count abdominal constrictions after an irritant is injected.)

The subject of experiment [4] is Rattus norvegicus. In words: Analgesic activity was assessed for inflamed rat-paw reversal of abnormal (three legged) gait expressed as ED50 (sc). The essentials:
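Yeast (brewers') injected into plantar surface of left hind paw; gait scored 0–2 at 3 h. Rats scoring 2 received compound subcutaneously in normal saline; postdrug scores taken at set intervals. ≥50% gait reduction counted positive; ED50 = dose lowering score 2 to 1 in 50% of rats.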

The subject of experiment [5] is Rattus norvegicus. In words: Analgesic activity was measured using inflamed rat paw pressure threshold method expressed as ED50 (sc). The gist of the method:
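Paw-pressure threshold in rats, left hind paw injected with 0.1 mL 20% brewers' yeast; threshold recorded 2 h post-yeast. Compound given subcutaneously in normal saline at times set by duration of action. Positive = ≥100% threshold rise; ED50 with 95% confidence limits via Finney linear arc sine transformation.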

Where [6] appears, read: Rattus norvegicus, po, read-out: ED50.
[7] abbreviates: Mus musculus, po, read-out: ED50.

The values that follow come from ChEMBL document CHEMBL1121824, “1-Aryl-3-azabicyclo[3.1.0]hexanes, a new series of nonnarcotic analgesic agents” (1981).

A value given as a limit tells only on which side of the number the result lay.

The ED50 is the dose at which the effect has come halfway, by size or by number of responders. With `Cl.FC(F)(F)c1cccc(C23CNCC2C3)c1` (stereo not given), the ED50 in experiment [1] (setting [6]) came out at 28 mg/kg; in experiment [2] (setting [6]) it was 50 mg/kg; in experiment [3] (setting [7]) it was 29 mg/kg.

Consider `Brc1ccc(C23CNCC2C3)cc1.Cl` (stereo not given), for which, in experiment [1] (setting [6]), the ED50 turned out to be 141 mg/kg.

On to `Cc1ccc(C23CNCC2C3)cc1.Cl` (stereo in doubt; 2b) [BICIFADINE HYDROCHLORIDE], for which the ED50 in experiment [1] amounted to 18 mg/kg; in experiment [4], 4 mg/kg; in experiment [2], 11 mg/kg; in experiment [3] (setting [7]), 13 mg/kg.

For `Cl.c1ccc(C23CNCC2C3)cc1` (stereo in doubt; 2c), the values for the ED50 in experiment [1], in experiment [2] (setting [6]) and in experiment [3] (setting [7]) were 70 mg/kg, 71 mg/kg and under 100 mg/kg, respectively.

With `Cl.c1ccc(C23CNCC2C3)cc1` (single isomer, unassigned; (-)), the median effective dose (ED50) in experiment [1] was over 200 mg/kg; in experiment [2], 43 mg/kg; in experiment [3], under 50 mg/kg.

Regarding `Cl.Clc1ccccc1C12CNCC1C2` (stereo not given), in experiment [1] (setting [6]), the ED50 is over 100 mg/kg.

For `Cl.Clc1ccc(C23CNCC2C3)cc1Cl` (stereo not given), the ED50 in experiment [1] (setting [6]) amounted to 141 mg/kg.

For `Cl.Fc1cccc(C23CNCC2C3)c1` (stereo not given), the ED50 was over 50 mg/kg in experiment [1] (setting [6]), 67 mg/kg in experiment [2] (setting [6]) and 21 mg/kg in experiment [3] (setting [7]).

Take `COc1ccc(C23CNCC2C3)cc1Br.Cl` (stereo not given): in experiment [1] (setting [6]), the ED50 is over 25 mg/kg.

Regarding `CN1CC2CC2(c2cccc(O)c2)C1.Cl` (stereo not given), the figures for the ED50 in experiment [1] (setting [6]), in experiment [5] and in experiment [3] (setting [7]) were over 50 mg/kg, 25 mg/kg and over 50 mg/kg, respectively.

On to `CN1CC2CC2(c2ccc(Cl)cc2)C1.Cl` (stereo not given), for which the ED50 in experiment [1] (setting [6]) was over 50 mg/kg; in experiment [2] (setting [6]), 60 mg/kg; in experiment [3] (setting [7]), under 100 mg/kg.

In the case of `CC(=O)Oc1ccccc1C(=O)O` [ASPIRIN], the ED50 is 74 mg/kg in experiment [1] (setting [6]), 150 mg/kg in experiment [2] (setting [6]) and 29 mg/kg in experiment [3] (setting [7]).

`Cl.Clc1cccc(C23CNCC2C3)c1` (stereo not given): the ED50 is over 50 mg/kg in experiment [1] (setting [6]), 50 mg/kg in experiment [2] (setting [6]) and 34 mg/kg in experiment [3] (setting [7]).

With `Cc1ccc(C23CC2CN(CC2CC2)C3)cc1.Cl` (stereo not given), in experiment [1] (setting [6]), the ED50 is over 50 mg/kg.

Consider `CCOc1ccc(C23CNCC2C3)cc1.Cl` (stereo not given), for which the 50% effective dose (ED50) in experiment [1] (setting [6]) is 29 mg/kg.

In the case of `CC(C)(C)c1ccc(C23CNCC2C3)cc1.Cl` (stereo not given), in experiment [1] (setting [6]), the ED50 was over 200 mg/kg.

On to `COc1ccc(C23CNCC2C3)cc1.Cl` (stereo not given), for which the ED50 amounted to 24 mg/kg in experiment [1] (setting [6]), 49 mg/kg in experiment [2] (setting [6]) and 4 mg/kg in experiment [3] (setting [7]).

With `COc1cccc(C23CNCC2C3)c1.Cl` (stereo not given), the ED50 in experiment [1] (setting [6]) turned out to be 177 mg/kg.

Regarding `Cl.FC(F)(F)c1ccc(C23CNCC2C3)cc1` (stereo not given), the results for the ED50 in experiment [1] (setting [6]), in experiment [2] (setting [6]) and in experiment [3] (setting [7]) were 38 mg/kg, 40 mg/kg and over 100 mg/kg, respectively.

As to `Cc1ccc(C23CC2CN(C)C3)cc1.Cl` (stereo not given), the ED50 stood at 20 mg/kg in experiment [1] (setting [6]), 24 mg/kg in experiment [2] (setting [6]) and 16 mg/kg in experiment [3] (setting [7]).

For the compound `CC(C)c1ccc(C23CNCC2C3)cc1.Cl` (stereo not given), the ED50 in experiment [5] was over 25 mg/kg; in experiment [4], 9 mg/kg; in experiment [3] (setting [7]), 30 mg/kg.

Consider `COc1cccc(C23CC2CN(C)C3)c1.Cl` (stereo not given), for which the ED50 in experiment [1] (setting [6]) is over 100 mg/kg.

With `Cc1ccc(C23CNCC2C3)cc1.Cl` (single isomer, unassigned; (-)) [BICIFADINE HYDROCHLORIDE], the ED50 was over 200 mg/kg in experiment [1] and over 25 mg/kg in experiment [2].

With `Cl.Fc1ccc(C23CNCC2C3)cc1` (stereo not given), the ED50 in experiment [1] (setting [6]) is over 50 mg/kg; in experiment [2] (setting [6]) it was 14 mg/kg; in experiment [3] (setting [7]), 34 mg/kg.

In the case of `CCCCCCN1CC2CC2(c2ccc(C)cc2)C1.Cl` (stereo not given), the ED50 in experiment [1] (setting [6]) is over 50 mg/kg.

Turning to `Cl.c1ccc(C23CNCC2C3)cc1` (single isomer, unassigned; (+)), the values for the ED50 in experiment [1] and in experiment [2] were 125 mg/kg and 79 mg/kg, respectively.

Regarding `COc1ccc2c3c1O[C@H]1[C@@H](O)C=C[C@H]4[C@@H](C2)N(C)CC[C@@]341.COc1ccc2c3c1O[C@H]1[C@@H](O)C=C[C@H]4[C@@H](C2)N(C)CC[C@@]341.O.O=P(O)(O)O.O=P(O)(O)O` [CODEINE PHOSPHATE], the ED50 is 51 mg/kg in experiment [1] (setting [6]), 43 mg/kg in experiment [2] (setting [6]) and 9 mg/kg in experiment [3] (setting [7]).

With `Cc1ccc(C23CNCC2C3)cc1.Cl` (stereo in doubt; 2v) [BICIFADINE HYDROCHLORIDE], the results for the ED50 in experiment [1] and in experiment [2] were 17 mg/kg and under 25 mg/kg, respectively.

Turning to `Cc1cccc(C23CNCC2C3)c1.Cl` (stereo not given), the ED50 in experiment [1] (setting [6]) was over 50 mg/kg; in experiment [2] (setting [6]), 25 mg/kg; in experiment [3] (setting [7]), 18 mg/kg.

In the case of `C=CCN1CC2CC2(c2ccc(C)cc2)C1.Cl` (stereo not given), in experiment [1] (setting [6]), the ED50 is over 50 mg/kg.

For `Cc1ccccc1C12CNCC1C2.Cl` (stereo not given), the ED50 in experiment [1] (setting [6]) and in experiment [3] (setting [7]) was over 50 mg/kg throughout.

For the compound `Cl.Clc1ccc(C23CNCC2C3)cc1` (stereo in doubt; 2y (-)), the figures for the ED50 in experiment [1], in experiment [2] and in experiment [3] were 150 mg/kg, over 50 mg/kg and under 100 mg/kg, respectively.

Turning to `Cl.Clc1ccc(C23CNCC2C3)cc1` (stereo in doubt; 2a), the values for the ED50 in experiment [1], in experiment [2] and in experiment [3] were 31 mg/kg, 21 mg/kg and 21 mg/kg, respectively.

Consider `Cl.Clc1ccc(C23CNCC2C3)cc1` (stereo in doubt; 2x), for which the ED50 in experiment [1] is 25 mg/kg; in experiment [2] it was 13 mg/kg; in experiment [3], 19 mg/kg.

For the compound `Cl.Oc1cccc(C23CNCC2C3)c1` (stereo not given), the ED50 in experiment [5] is over 25 mg/kg; in experiment [4], 16 mg/kg.

For `CCc1ccc(C23CNCC2C3)cc1.Cl` (stereo not given), the 50% effective dose (ED50) was determined as 13 mg/kg in experiment [1] (setting [6]), 25 mg/kg in experiment [2] (setting [6]) and 24 mg/kg in experiment [3] (setting [7]).

On to `CCCCCCc1ccc(C23CNCC2C3)cc1.Cl` (stereo not given), for which the ED50 in experiment [1] (setting [6]) is over 50 mg/kg.

Consider `Cl.Oc1ccc(C23CNCC2C3)cc1` (stereo not given), for which the ED50 in experiment [1] (setting [6]) is over 200 mg/kg.

For the compound `Cl.FC(F)(F)c1cc(C23CNCC2C3)ccc1Cl` (stereo not given), the ED50 in experiment [1] (setting [6]) turned out to be 177 mg/kg.
